Results published in ChEMBL document CHEMBL1126092, “Design, synthesis, and biological evaluation of novel 4-substituted 1-methyl-1,2,3,6-tetrahydropyridine analogs of MPTP” (J Med Chem, 1992).

Columns and labels:
Details in all cases: cattle
[1] = target: T1, Amine oxidase [flavin-containing] B (Bos taurus, UniProt P56560); test: Selectivity ratio for Vmax and KM values against MAO-B enzyme from bovine liver mitochondria
T1 sequence (P56560 whole entry): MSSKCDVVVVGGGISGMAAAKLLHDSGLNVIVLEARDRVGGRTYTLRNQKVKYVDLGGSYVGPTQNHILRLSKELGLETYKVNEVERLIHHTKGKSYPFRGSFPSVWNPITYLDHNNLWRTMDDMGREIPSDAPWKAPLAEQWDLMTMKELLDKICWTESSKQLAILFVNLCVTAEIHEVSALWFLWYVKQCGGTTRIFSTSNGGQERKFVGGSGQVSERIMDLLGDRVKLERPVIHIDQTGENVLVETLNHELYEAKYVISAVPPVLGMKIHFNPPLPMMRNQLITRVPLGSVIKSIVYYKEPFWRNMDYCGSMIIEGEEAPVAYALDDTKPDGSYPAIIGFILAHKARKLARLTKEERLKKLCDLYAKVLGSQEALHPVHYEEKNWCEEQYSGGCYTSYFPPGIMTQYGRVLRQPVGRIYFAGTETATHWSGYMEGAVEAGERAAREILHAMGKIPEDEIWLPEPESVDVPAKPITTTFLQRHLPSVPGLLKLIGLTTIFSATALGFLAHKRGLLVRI
In short: (§1)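 Bovine liver mitochondrial MAO-B, 0.05 unit/mL (unit = 1 μmol benzylamine→benzaldehyde per min; equivalent to 3.7 nmol protein), incubated at 37 °C in 0.1 M sodium phosphate pH 7.4. Reaction started by substrate addition, final 0.1–3.0 mM. Product formation monitored spectrophotometrically, initial rates taken 30–180 s after enzyme addition. Apparent Vmax and KM from double reciprocal plot.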

[2] = target: T1, Amine oxidase [flavin-containing] B; test: (§2) Tested against Monoamine oxidase B enzyme from bovine liver mitochondria; in short: as §1
[3] = target: T2, Monoamine oxidase B (MAO-B) (Bos taurus, UniProt P56560); test: as §2; in short: as §1
T2 sequence (P56560 whole entry): T1 sequence (P56560 whole entry)

| SMILES | Ratio [1] | Vmax [2] [nM/min] | Km [3] [µM] |
| --- | --- | --- | --- |
| CN1CC=C(OC(=O)N(C)C)CC1 | 57 | – | – |
| CN1CC=C(Sc2ccccc2)CC1 | 3425 | – | – |
| CN1CC=C(c2ccccc2)CC1 | 523 | 204 | 390 |
| CN1CC=C(OC(=O)N(C)c2ccccc2)CC1 | 67 | – | – |
| CN1CC=C(Cc2ccccc2)CC1 | 2674 | – | – |
| CN1CC=C(Oc2ccccc2)CC1 | 688 | – | – |
